Calls of active or inactive are those of the source.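 How the source made its calls, unless noted: active means fluorescence slope after compound addition differing from the mean of all tested samples at 99.7% confidence, mostly higher but some lower; inactive means the rest.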
Assays:
[1] = inhibitors of TNFa-induced NFkB p65 translocation, primary screen, imaging, HUVEC, MLSMR starter and 10KST1 sets (AID 438;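 active means inhibition above 20% together with a positive visual image hit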;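 further: compound added about 3h40 before a 20 min TNFalpha stimulation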;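 on inhibition: signal is the nuclear over cytoplasmic p65 intensity ratio per well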); settings: HUVEC TNFa-induced p65 nuclear translocation; cell count: measured here: nuclei count (cytotoxicity indicator), at 2.08 µM; inhibition: at 2 µM, stronger effect = higher value, 0% TNFa-plus-vehicle, 100% no-TNFa wells
[2] = inhibitors of mutant huntingtin aggregation, primary screen, imaging, exon1htt(103Q)mCFP cells, high-content imaging (AID 483;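 active means visual image review flags a hit and inhibition of aggregation exceeds 20%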;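 further: compound exposure lasted 3 days before fixation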;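 on nuclei count: percent of the per-plate median nuclei count of sample wells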); settings: exon1htt(103Q)mCFP cell line, aggregate imaging, at 2 µM; inhibition of aggregation: stronger effect = higher value; nuclei count: measured here: cell count, toxicity
[3] = inhibitors of E-selectin induction by TNFa, primary screen, imaging, HUVEC, immunofluorescence, MLSMR starter and 10KST1 sets (AID 487;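 active means visually confirmed hit in the image check and inhibition above 20%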;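 on inhibition: signal is fraction of cell area covered by stained E-selectin grains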;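 on nuclei count: 100% = median nuclei count of all wells on the same plate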); settings: HUVEC TNFalpha-induced E-selectin immunofluorescence imaging, at 2 µM; inhibition: stronger effect = higher value; nuclei count: measured here: cell number, toxicity
[4] = biological target: Voltage-gated potassium channel subunit beta-2 (Rattus norvegicus) (UniProt P62483); assay: KvBeta enzyme negative modulators, primary screen, biochemical, NADPH fluorescence (AID 622;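 active means fluorescence slope higher than the sample average by over 3 SD, cut at about -0.22 in these data, passing the limit was not always enough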;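 further: slope of raw intensity against log time taken from 70 to 1610 s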); settings: recombinant KvBeta, 4-cyanobenzaldehyde reduction, at 10 µM, stronger effect = higher value
[5] = biological target: Voltage-gated potassium channel subunit beta-2 (Rattus norvegicus) (UniProt P62483); assay: KvBeta positive modulators, primary screen, biochemical, NADPH fluorescence (AID 623;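 active means NADPH fluorescence slope more negative than the mean of all samples by about 3 SD, 99.7% confidence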;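 further: fluorescence intensity change per second fitted from 20 to 320 s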); settings: Recombinant KvBeta, NADPH fluorescence decrease slope, 10 min; at 10 µM; stronger effect = lower value
[6] = biological target: Muscarinic acetylcholine receptor M4 (Homo sapiens) (UniProt P08173); assay: compounds altering M4/GIRK thallium flux, either direction, primary screen, M4 allosteric agonist project, cell-based, HEK293 M4/GIRK, BTC-AM (AID 625); settings: at 10 µM, actives lie on both sides;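 further: thallium influx through GIRK channels coupled to M4 in HEK293 cells with BTC-AM dye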
Procedure, shortened: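 assay system = HEK293 cells with M4 receptor and GIRK channels | medium = pH 7.3 thallium assay buffer | doses = 10 µM final, single point | timing = cells overnight at 37 °C, BTC-AM loading 1 h, reads 2 min total | signal = BTC-AM fluorescence, 1 Hz kinetic reads | read-out = post-addition slope, 15–24 s, of baseline-normalized fluorescence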

[7] = inhibitors of Sendai virus-induced IRF3 signaling, primary screen, TLR/RLR signaling modifier project, cell-based, Sendai virus stimulus, luciferase, 10K MLSCN set (AID 602276;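 active means inhibition at or above 50% at 10 µM; inactive means inhibition below 50%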;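 further: firefly luciferase from ISG56 promoter only with Renilla not read in this screen; 0% = Sendai virus plus DMSO and 100% = medium plus DMSO without virus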); settings: HEK293 RL24 IRF3 luciferase reporter, at 10 µM, stronger effect = higher value
[8] = inhibitors of poly I:C-induced TLR3 signaling, primary screen, cell-based, poly I:C stimulus, luciferase, 10K MLSCN set (AID 602277;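 active means inhibition of the reporter signal at or above 50%; inactive means inhibition below 50%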); settings: HEK293-TLR3 RL24 IRF3 luciferase reporter, at 10 µM, stronger effect = higher value

Sequence of Voltage-gated potassium channel subunit beta-2 (Rattus norvegicus) (P62483 whole entry, looked up): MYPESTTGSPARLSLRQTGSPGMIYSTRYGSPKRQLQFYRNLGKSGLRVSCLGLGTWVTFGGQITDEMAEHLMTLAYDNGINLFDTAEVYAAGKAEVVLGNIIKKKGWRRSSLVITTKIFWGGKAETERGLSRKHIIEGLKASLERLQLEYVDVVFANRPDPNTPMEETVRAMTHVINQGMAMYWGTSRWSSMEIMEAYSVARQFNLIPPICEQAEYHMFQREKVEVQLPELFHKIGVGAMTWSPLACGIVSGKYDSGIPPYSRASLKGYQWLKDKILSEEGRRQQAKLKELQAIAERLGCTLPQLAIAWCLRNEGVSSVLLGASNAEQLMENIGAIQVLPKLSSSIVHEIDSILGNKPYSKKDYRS
Sequence of Muscarinic acetylcholine receptor M4 (Homo sapiens) (P08173 whole entry, looked up): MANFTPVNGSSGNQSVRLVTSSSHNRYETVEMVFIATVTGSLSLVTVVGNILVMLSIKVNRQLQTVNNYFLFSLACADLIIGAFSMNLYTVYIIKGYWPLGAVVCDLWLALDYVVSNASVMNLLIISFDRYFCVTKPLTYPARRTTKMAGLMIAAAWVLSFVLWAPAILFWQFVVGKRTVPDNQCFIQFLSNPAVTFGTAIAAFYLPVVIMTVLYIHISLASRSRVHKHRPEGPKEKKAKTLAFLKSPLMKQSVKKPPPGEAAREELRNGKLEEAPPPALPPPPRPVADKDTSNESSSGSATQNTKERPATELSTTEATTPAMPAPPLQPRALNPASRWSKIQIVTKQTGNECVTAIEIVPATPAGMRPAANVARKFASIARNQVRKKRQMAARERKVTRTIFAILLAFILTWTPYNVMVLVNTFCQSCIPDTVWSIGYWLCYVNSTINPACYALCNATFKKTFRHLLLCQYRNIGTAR

| SMILES | cell count [1] | inhibition [1] | inhibition of aggregation [2] | nuclei count [2] | inhibition [3] | nuclei count [3] | fluorescence slope [4] | NADPH fluorescence slope [5] | fluorescence slope [6] | inhibition [7] | inhibition [8] |
| --- | --- | --- | --- | --- | --- | --- | --- | --- | --- | --- | --- |
| CC(=O)Nc1ccc(S(=O)(=O)N(CC(=O)O)Cc2ccccc2)cc1 | 487 | 6% (inactive) | 4.7% (inactive) | 107% | -167% (inactive) | 130% | -0.575 (inactive) | -4.6e-05 (inactive) | 0.00557 (inactive) | 8.06% (inactive) | 14.2% (inactive) |
| CC(C(=O)OCn1nnc2ccccc2c1=O)N1C(=O)c2ccccc2C1=O (centres undefined) | 532 | -15.6% (inactive) | 13.2% (inactive) | 84.6% | 15.7% (inactive) | 76.4% | -0.62 (inactive) | 2e-05 (inactive) | 0.00486 (inactive) | 12.3% (inactive) | 21.1% (inactive) |
| ON=C1/C(=N\O)CC2(C/C1=N/O)OCCO2 | 408 | 2.2% (inactive) | 22.4% (inactive) | 69.5% | 7.1% (inactive) | 89.7% | -0.532 (inactive) | -3.5e-05 (inactive) | 0.00423 (inactive) | 17% (inactive) | 4.87% (inactive) |
| COc1ccc(C2C(C#N)=C(C)NC3=C2C(=O)CC(C)(C)C3)c(OC)c1 (centres undefined) | 252 | -8% (inactive) | 19.6% (inactive) | 70.9% | 31.4% (inactive) | 96% | -0.463 (inactive) | -4.1e-06 (inactive) | 0.00543 (inactive) | 15.1% (inactive) | 18.9% (inactive) |
| CN(Cc1cnn(C)c1)C(=O)c1cc2ccccc2oc1=O | 682 | 13% (inactive) | -9.2% (inactive) | 92.1% | 40% (inactive) | 98.2% | -0.484 (inactive) | -5.1e-05 (inactive) | 0.00454 (inactive) | 11.1% (inactive) | 14% (inactive) |
| Cc1sc2ncnc(OCC(=O)N3CCN(S(=O)(=O)c4ccccc4)CC3)c2c1C | 247 | -7.7% (inactive) | 11.8% (inactive) | 90.7% | 16.8% (inactive) | 91.8% | -0.498 (inactive) | 3.8e-05 (inactive) | 0.00565 (inactive) | 16.8% (inactive) | 15.1% (inactive) |
| CCOc1nc(-c2ccccc2)ccc1-c1noc(-c2cccnc2)n1 | 233 | 8.4% (inactive) | -0.3% (inactive) | 99.4% | 29.6% (inactive) | 91.1% | -0.427 (inactive) | -0.000244 (inactive) | 0.00434 (inactive) | -14.5% (inactive) | -16% (inactive) |
| CCc1ccccc1NC(=O)CSc1nc2n[nH]c(C)c2c(=N)n1-c1ccc(OC)cc1 | 453 | 17.4% (inactive) | -1.3% (inactive) | 104% | 41.3% (inactive) | 103% | -0.47 (inactive) | -4.8e-05 (inactive) | 0.00766 (inactive) | 15.1% (inactive) | 20.3% (inactive) |
| O=C(O)c1ccc(-n2nc(C(F)(F)F)c3c2-c2ccoc2CC3)cc1 | 609 | -5.9% (inactive) | 5.8% (inactive) | 96.1% | -24.4% (inactive) | 90.9% | -0.492 (inactive) | 2.6e-05 (inactive) | 0.00488 (inactive) | 3.92% (inactive) | -5.27% (inactive) |
| CS(=O)(=O)c1ccc2nc(NC(=O)CCC(=O)c3cccs3)sc2c1 | 517 | 2.6% (inactive) | -3.8% (inactive) | 105% | -87.7% (inactive) | 95.8% | -0.594 (inactive) | 1.3e-06 (inactive) | 0.00448 (inactive) | 14.5% (inactive) | 4.68% (inactive) |
| CCOC(=O)c1nnn(-c2nonc2N)c1CN1CCc2ccccc2C1 | 200 | -3.9% (inactive) | -11.1% (inactive) | 80.6% | -18.4% (inactive) | 108% | -0.45 (inactive) | 4.7e-05 (inactive) | 0.00671 (inactive) | 6.68% (inactive) | 24.5% (inactive) |
| Cc1nc(SCC(=O)Nc2ccccc2C(F)(F)F)c2c(=O)n(C)c(=O)n(C)c2n1 | 414 | -4.7% (inactive) | 1.1% (inactive) | 120% | -111% (inactive) | 121% | -0.447 (inactive) | 8.7e-05 (inactive) | 0.0097 (inactive) | 7.4% (inactive) | 13.5% (inactive) |
| O=C(NCc1cccnc1)c1cn(CCc2ccccc2)nn1 | 569 | -0.4% (inactive) | -18.3% (inactive) | 98.8% | -48.9% (inactive) | 110% | -0.31 (inactive) | -2.1e-05 (inactive) | 0.0065 (inactive) | 10.9% (inactive) | 16.6% (inactive) |
| O=C(CSC1=NCCS1)NCc1ccco1 | 294 | 0.2% (inactive) | 16.5% (inactive) | 87.2% | -109% (inactive) | 108% | -0.268 (inactive) | 1.6e-06 (inactive) | 0.00551 (inactive) | -13.7% (inactive) | -22.5% (inactive) |

— PubChem BioAssay
